According to ChEMBL document CHEMBL1151735, “Further studies with the 2-amino-1,3-thiazol-4(5H)-one class of 11beta-hydroxysteroid dehydrogenase type 1 inhibitors: reducing pregnane X receptor activity and exploring activity in a monkey pharmacodynamic model” (J Med Chem, 2008):

Key:
[1] = biological target: T1, PXR (nuclear receptor subfamily 1 group I member 2) (Homo sapiens, UniProt O75469); assay: Transactivation of human PXR transfected in HEK cells at 2 uM by luciferase reporter gene assay relative to 12.5 uM rifampin; assay type: cell-based; conditions: HEK293 cells transfected with human PXR, read-out: Activity
T1 sequence (O75469 whole entry): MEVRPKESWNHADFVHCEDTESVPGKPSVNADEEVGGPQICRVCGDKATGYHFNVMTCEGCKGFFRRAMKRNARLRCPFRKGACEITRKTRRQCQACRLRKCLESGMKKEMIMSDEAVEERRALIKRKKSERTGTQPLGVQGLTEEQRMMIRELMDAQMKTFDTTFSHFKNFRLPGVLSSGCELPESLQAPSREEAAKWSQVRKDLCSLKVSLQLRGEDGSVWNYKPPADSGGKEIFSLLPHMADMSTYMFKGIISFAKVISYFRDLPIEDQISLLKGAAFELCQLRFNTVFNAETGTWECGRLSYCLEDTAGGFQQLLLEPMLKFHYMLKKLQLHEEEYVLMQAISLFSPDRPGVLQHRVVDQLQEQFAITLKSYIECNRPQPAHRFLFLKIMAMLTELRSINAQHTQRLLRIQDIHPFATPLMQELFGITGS
How it was run: (§1)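 HEK cells transfected with human PXR fused to a firefly luciferase reporter. Luciferase activity is expressed as percent of the 12.5 µM rifampin response. Run in triplicate; SEM reported.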

[2] = biological target: T2, Nuclear receptor subfamily 1 group I member 2 (Homo sapiens, UniProt O75469); assay: Transactivation of human PXR transfected in HEK cells at 20 uM by luciferase reporter gene assay relative to 12.5 uM rifampin; assay type: cell-based; conditions: hek293, 20 µM; how it was run: as §1
T2 sequence (O75469 whole entry): T1 sequence (O75469 whole entry)

[3] = biological target: T3, 11-beta-hydroxysteroid dehydrogenase 1 (Homo sapiens, UniProt P28845); assay: Inhibition of human recombinant 11beta-HSD1 expressed in Escherichia coli using [3H]cortisone by scintillation proximity assay
[4] = biological target: T4, 11-beta-hydroxysteroid dehydrogenase type 2 (Homo sapiens, UniProt P80365); assay: Inhibition of human 11beta-HSD2 expressed in CHO cells using [3H]cortisol by scintillation proximity assay; assay type: cell-based
T4 sequence (P80365 whole entry): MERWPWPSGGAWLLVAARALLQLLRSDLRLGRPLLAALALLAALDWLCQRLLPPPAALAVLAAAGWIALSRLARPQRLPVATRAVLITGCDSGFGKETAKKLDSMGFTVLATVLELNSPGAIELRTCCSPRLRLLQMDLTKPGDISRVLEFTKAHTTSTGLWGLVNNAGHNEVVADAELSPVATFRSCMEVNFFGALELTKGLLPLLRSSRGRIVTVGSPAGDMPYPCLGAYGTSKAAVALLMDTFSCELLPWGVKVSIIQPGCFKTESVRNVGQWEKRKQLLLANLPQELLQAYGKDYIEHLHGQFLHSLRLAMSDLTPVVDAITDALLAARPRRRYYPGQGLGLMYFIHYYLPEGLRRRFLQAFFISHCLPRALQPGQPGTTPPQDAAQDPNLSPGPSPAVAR
How it was run: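 Human 11β-HSD2 from CHO cells with [3H]cortisol 3 nM and NAD+ 300 µM, in 0.1 M sodium phosphate pH 7.6. 1 h at room temperature, then stopped with 18β-glycyrrhetinic acid. Anticortisol antibody and antimouse SPA beads added for 30 min; radiometric read-out.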

[5] = biological target: T3, 11-beta-hydroxysteroid dehydrogenase 1; assay: Inhibition of human 11beta-HSD1 expressed in CHO cells assessed as conversion of cortisone to cortisol by ELISA; assay type: cell-based

T3 sequence (P28845 whole entry): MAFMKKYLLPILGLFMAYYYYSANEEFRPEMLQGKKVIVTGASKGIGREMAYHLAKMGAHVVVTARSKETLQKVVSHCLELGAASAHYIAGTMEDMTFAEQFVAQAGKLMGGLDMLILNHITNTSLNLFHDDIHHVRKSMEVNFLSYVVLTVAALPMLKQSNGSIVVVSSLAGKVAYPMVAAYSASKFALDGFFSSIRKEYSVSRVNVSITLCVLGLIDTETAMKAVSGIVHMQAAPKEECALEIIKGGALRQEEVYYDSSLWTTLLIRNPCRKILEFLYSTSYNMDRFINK

SMILES: C[C@H](NC1=NC(=O)C(C)(c2ccc(CO)cc2)S1)c1ccc(F)cc1 (some centres not stated)
- activity at 2 µM [1]: 2.3%
- Activity [2]: 25%

SMILES: C[C@H](NC1=NC(=O)C(C)(C(C)(C)O)S1)c1ccccc1Cl (some centres not stated)
- Ki [3]: 26 nM
- IC50 [4]: > 10000 nM
- Activity [2]: 63%
- IC50 [5]: 18 nM

SMILES: CC(C(=O)N[C@H]1C2CC3CC1C[C@](O)(C3)C2)N1CCN(c2ccc(C(F)(F)F)cn2)CC1 (some centres not stated)
- IC50 [5]: 5 nM

SMILES: C[C@H](NC1=NC(=O)C(C)(c2ccc(F)cc2)S1)c1ccc(F)cc1 (some centres not stated)
- activity at 2 µM [1]: 64%
- Activity [2]: 65%

SMILES: C[C@H](NC1=NC(=O)C(C)(C2(O)CCCC2)S1)c1ccc(F)cc1 (some centres not stated)
- Ki [3]: 25 nM
- IC50 [4]: > 10000 nM
- Activity [2]: 61%
- IC50 [5]: 11 nM

SMILES: C[C@H](NC1=NC(=O)C(C)(C(C)(C)O)S1)c1ccc(F)cc1 (some centres not stated)
- Ki [3]: 65 nM
- IC50 [4]: > 10000 nM
- Activity [2]: 10%
- IC50 [5]: 51 nM

SMILES: C[C@H](NC1=NC(=O)C(C)(C(C)(C)O)S1)c1ccccc1F (some centres not stated)
- Ki [3]: 34 nM
- IC50 [4]: > 10000 nM
- Activity [2]: 19%
- IC50 [5]: 70 nM

SMILES: C[C@H](NC1=NC(=O)C(C)(C2(O)CCC2)S1)c1ccc(F)cc1 (some centres not stated)
- Ki [3]: 49 nM
- IC50 [4]: > 10000 nM
- Activity [2]: 26%
- IC50 [5]: 32 nM

SMILES: C[C@H](NC1=NC(=O)C(C)(c2ccc(C(N)=O)cc2)S1)c1ccc(F)cc1 (some centres not stated)
- activity at 2 µM [1]: 0.8%
- Activity [2]: 9.3%
